Bioassay records: PubChem, Sanford-Burnham Center for Chemical Genomics
Scp1 inh: Scp-1 (human) phosphatase inhibition. Q9GZU7. Recombinant Scp1, phosphopeptide, malachite green phosphate absorbance. hit rate 0.88% among 340,000. inhibition, % at 20 µM;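 active = inhibition above about 50% at 20 µM, limit read from the data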;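 also: plate controls were DMSO wells with enzyme for no effect and wells lacking enzyme for full effect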
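Test system: SCP-1 phosphatase catalytic domain, residues 76-261; measured by: colorimetric phosphate reagent with accelerator and stabiliser, absorbance at 630 nm; timing: enzyme reaction 45 min at room temperature, colour 5 min, stabilisation 30 min; also added: Phosphorylated 17-residue peptide substrate; compound dosing: one concentration, 20 µM, with 1.0% DMSO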
SUMO1 PPI mod: alters human SUMO1 binding to SIM partners; P63165; SUMO1 binding to a labelled peptide, TR-FRET, 1 h; inhibition, % at 20 µM; hit rate 0.33% among 360,000; AID 602429; in the data active = inhibition above about 37%
LMPTP inh: LMPTP (human) inhibition. P24666. recombinant LMPTP-A, OMFP fluorogenic substrate, fluorescence intensity. inhibition, % at 20 µM. hit rate 0.22% among 360,000;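 active = compounds that cut the enzyme signal by at least half of the control window in the single-dose screen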;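 also: plate controls were DMSO wells with enzyme plus substrate for no effect and substrate without enzyme for full effect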
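Assay system: LMPTP-A, protein tyrosine phosphatase of low molecular weight / Medium: pH 6.0 Bis-Tris buffer with DTT and Triton X-100 / Schedule: 50 min enzyme reaction at room temperature, protected from light / Measured by: endpoint fluorescence intensity from OMFP dephosphorylation / Read-out basis: % inhibition relative to no-enzyme and uninhibited control wells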
DNMT1 inh: inhibitors of human DNMT1 | P26358 | hit rate 0.83% among 360,000 | DNMT1 molecular beacon, Hinp1I cleavage, fluorescence | inhibition (reported as % activation of signal), % at 10 µM; in the data active = inhibition above about 50%
STEP inh: inhibitors of human striatal-enriched phosphatase STEP; hit rate 0.25% among 360,000; P54829; recombinant STEP, OMFP fluorogenic substrate, fluorescence; inhibition, % at 20 µM; AID 588621;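 active = inhibition at 20 µM, scaled per plate between control wells, above about 37%, limit read from the data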;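 also: 0% = DMSO with enzyme and substrate and 100% = substrate only without enzyme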
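Test system: STEP tyrosine phosphatase / Reagent: OMFP at 25 µM / Doses: 20 µM, 1% DMSO / Read-out: percent inhibition scaled to no-enzyme and uninhibited-enzyme controls, plate-pattern corrected / Detection: FITC-channel fluorescence of OMFP product / Medium: Bis-Tris buffer pH 6.0, 2.5 mM DTT, 0.005% Tween 20 / Schedule: 20 min at room temperature, dark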
CSN deneddyl inh: CSN deneddylation inhibition; Q92905; Purified CSN, SCF-Nedd8-OG deneddylation, fluorescence polarization; inhibition, % at 12.5 µM; hit rate 0.38% among 360,000; AID 651999;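 active = pattern-corrected inhibition above about 35%, with an unprinted fluorescence ratio check between 0.5 and 1.5, limit read from the data, passing the limit was not always enough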;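 also: 0% = enzyme with substrate and 100% = substrate without enzyme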
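test system = HEK293T-derived human Csn5 enzyme | amount = 0.24 nM Csn5 enzyme, final concentration | medium = Tris/NaCl/DTT buffer, pH 7.5 | schedule = 90 min reaction at room temperature | signal = FP | evaluation = inhibition of Csn5 cleavage, % | compound dosing = single dose of 12.5 µM compound with 0.25% DMSO | probe or stimulus = 10 nM SCFSkp2-Nedd8OG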
DNMT1 interf DR: counter-screen for DNMT1 inhibitors: spectral interference, dose response; shares compounds with DNMT1 inh; molecular beacon fluorescence; IC50, µM; 200 tested, under 10 active; call rule not given here
DNMT1 confirm: confirmation of human DNMT1 inhibitors. hit rate 8% among 2,300. shares compounds with DNMT1 inh. DNMT1 molecular beacon HinP1I cleavage, fluorescence. inhibition, % at 10 µM;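 active = average inhibition of at least 30% in the single-concentration confirmation test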
DNMT1 interf: counter-screen for DNMT1 inhibitors: spectral interference; DNMT1 molecular beacon spectral interference counterscreen, fluorescence 485/520; hit rate 1% among 2,300; shares compounds with DNMT1 inh; AID 602387; activation (fluorescence interference), % at 10 µM;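 active = activation of at least 30% at 10 µM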;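 also: DNMT1 catalytic domain with a HinP1I cleavage step and a FAM/dabcyl DNA beacon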
* marks the source's active call; other numbers are inactive results; nt = no result given; ! = a repeat was not active. This is a sample that favours compounds with a hit; in the whole collection about 1.9% have one here.

SMILES	Scp1 inh	SUMO1 PPI mod	LMPTP inh	DNMT1 inh	STEP inh	CSN deneddyl inh	DNMT1 confirm	DNMT1 interf	others
CNS(=O)(=O)c1ccc(NC(=O)c2cnn3c(C(F)F)cc(-c4ccccc4)nc23)cc1	-1	-5	1	53*	1	72*	1	-5
COc1ccc(NC(=O)c2ccccc2NC(=O)COc2ccccc2)cc1	-2	3	0	55*	0	17	2	-4
O=C1NC(=S)N/C1=C/c1cc2c(cc1[N+](=O)[O-])OCO2	2	55*	-1	60*	3	5	30*	-12	DNMT1 interf DR=>99
COc1ccc(CNC(=O)c2nnn(Cc3ccc(OC)cc3)c2N)cc1	-8	7	0	0	0	4	nt	nt
CSc1nc(SCC(=O)NC(c2ccccc2)c2ccccc2)c2c3c(sc2n1)CN(C)CC3	0	-12	4	63*	10	6	2	-4
CCOC(=O)C1=C(C)N=c2sc(=Cc3ccc(OCC(=O)O)cc3)c(=O)n2C1c1ccc(Cl)cc1 (stereo not drawn)	nt	44*	76*	92*	10	35*	99*	-5	DNMT1 interf DR=>99
O=C(O)c1cc(NC(=O)c2cccc(N3C(=O)c4ccccc4C3=O)c2)cc(C(=O)O)c1	-7	-5	-2	1	-1	5	nt	nt
C=CC[C@@H](CC(=O)N[C@@H](CO)Cc1ccccc1)C(=O)N[C@H](COC(=O)[C@@H](CC=C)Cc1ccc(F)cc1)Cc1ccccc1	-5	4	-1	62*	0	-2	0	1
CN1/C(=C\C(=O)c2cccc([N+](=O)[O-])c2)Sc2ccccc21	-5	0	5	52*	2	8	0	-1
Cc1ccc(N2NC(=O)/C(=C/c3ccc(-c4ccc(Cl)c(C(=O)O)c4)o3)C2=O)cc1	43	18	6	29	11	15	nt	nt
CCOc1cc(OCC)nc(S(C)(=O)=O)n1	-4	0	-2	5	-5	0	nt	nt
C/C(CC(=O)Nc1ccccc1C#N)=N\NC(=O)c1ccncc1	-7	3	-1	82*	-2	-3	3	2
CCc1cccc(NC(=O)Cc2cn(C)c3ccccc23)c1	-13	2	3	-3	30	3	nt	nt
O=C(C[C@@H]1C/C=C/CC[C@H](Cc2ccc(F)cc2)C(=O)OC[C@@H](Cc2ccccc2)NC1=O)N[C@H](CO)Cc1ccccc1	-1	4	1	42	5	0	nt	nt
CCOc1cccc(/C=N/NC(=O)C2CCCC2)c1O	-7	-3	0	-1	4	2	nt	nt
N#Cc1c(-c2cccc(Br)c2)cc(-c2ccco2)[nH]c1=O	-6	29	25	87*	2	36*	10	14
COc1ccc(Cl)cc1NC(=O)c1cccc([N+](=O)[O-])c1O	-13	-8	0	66*	2	5	1	0
NC(=O)Cn1c(=O)n(Cc2ccco2)c(=O)c2c3c(sc21)CCCCC3	71*	12	8	83*	16	29	3	0
CC1(C)C[C@H](O)[C@]2(CO)[C@H](O)C[C@]3(C)C(=CCC4[C@@]5(C)CC[C@H](O)C(C)(C)C5CC[C@]43C)[C@@H]2C1 (stereo partly drawn)	-3	3	0	71*	0	-1	2	-5
Cn1c(CNC(=O)CCNC(=O)c2cccc(Br)c2)cc(=O)n(C)c1=O	8	-3	-2	3	-1	1	nt	nt
O=C(O)CSc1cc(C(=O)c2ccccc2O)cn2c(=O)c3c(-c4ccccc4)csc3nc12	18	17	16	59*	5	10	21	-2
CC1CCN(C(=O)CSc2nc3c(c(=O)n2C)SC(C)C3)CC1 (stereo not drawn)	-5	1	-1	67*	1	-2	7	9
COc1cccc(NC(=O)CN(C)C(=O)c2ccc(OCc3ccccc3)c(OC)c2)c1	-4	1	1	-1	1	-2	nt	nt
